Data: publication PMC3581696 (The Journal of General Physiology, 2013)

Legend:
mEAG1 channel = target: T1, mEAG1 channel (Mus musculus, UniProt Q60603); assay: Outside-out patch-clamp of mEAG1 channels expressed in Xenopus oocytes; type: cell-based; details: 10 µM fisetin; outside-out patches; n = 4
T1 sequence (Q60603 1-989): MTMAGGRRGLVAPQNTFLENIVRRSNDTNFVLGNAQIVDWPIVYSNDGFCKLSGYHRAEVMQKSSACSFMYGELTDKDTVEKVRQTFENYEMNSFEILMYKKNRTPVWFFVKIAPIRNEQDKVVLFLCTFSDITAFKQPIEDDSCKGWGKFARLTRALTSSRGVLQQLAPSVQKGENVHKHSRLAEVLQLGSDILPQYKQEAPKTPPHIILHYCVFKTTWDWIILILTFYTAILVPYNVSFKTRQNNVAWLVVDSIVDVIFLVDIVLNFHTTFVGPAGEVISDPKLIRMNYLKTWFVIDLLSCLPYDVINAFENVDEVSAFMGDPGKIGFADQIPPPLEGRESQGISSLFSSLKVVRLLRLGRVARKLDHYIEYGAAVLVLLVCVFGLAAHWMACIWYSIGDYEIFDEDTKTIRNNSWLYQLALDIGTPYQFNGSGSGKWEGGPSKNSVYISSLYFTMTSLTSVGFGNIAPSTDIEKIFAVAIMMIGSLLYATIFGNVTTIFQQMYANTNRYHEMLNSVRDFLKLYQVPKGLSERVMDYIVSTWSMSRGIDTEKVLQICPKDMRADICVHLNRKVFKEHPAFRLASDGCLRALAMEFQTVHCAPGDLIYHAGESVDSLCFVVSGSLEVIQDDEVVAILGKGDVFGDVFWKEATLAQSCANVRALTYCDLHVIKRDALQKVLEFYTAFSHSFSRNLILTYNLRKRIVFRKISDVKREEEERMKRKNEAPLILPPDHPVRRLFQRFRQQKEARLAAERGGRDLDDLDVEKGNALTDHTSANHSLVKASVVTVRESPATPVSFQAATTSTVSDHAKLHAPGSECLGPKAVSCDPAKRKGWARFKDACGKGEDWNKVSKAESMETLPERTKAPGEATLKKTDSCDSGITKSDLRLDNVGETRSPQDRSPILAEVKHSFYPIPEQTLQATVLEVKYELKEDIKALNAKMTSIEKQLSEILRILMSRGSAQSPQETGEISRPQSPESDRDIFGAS
Outline: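 Outside-out patches were excised from Xenopus oocytes expressing mouse EAG1. Bath and pipette solutions were 130 mM KCl, 10 mM HEPES, 0.2 mM EDTA, pH 7.2. Patches were exposed to 10 µM flavonoid. The shift in V1/2 was taken from Boltzmann fits of tail-current conductance–voltage relationships.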

mEAG1 Δ2–173 channels = target: T2, mEAG1 Δ2–173 channels (Mus musculus, UniProt Q60603); assay: Inside-out patch-clamp of amino-terminal deletion mutant channels; type: cell-based
T2 sequence (Q60603 with tags, fused parts or gaps): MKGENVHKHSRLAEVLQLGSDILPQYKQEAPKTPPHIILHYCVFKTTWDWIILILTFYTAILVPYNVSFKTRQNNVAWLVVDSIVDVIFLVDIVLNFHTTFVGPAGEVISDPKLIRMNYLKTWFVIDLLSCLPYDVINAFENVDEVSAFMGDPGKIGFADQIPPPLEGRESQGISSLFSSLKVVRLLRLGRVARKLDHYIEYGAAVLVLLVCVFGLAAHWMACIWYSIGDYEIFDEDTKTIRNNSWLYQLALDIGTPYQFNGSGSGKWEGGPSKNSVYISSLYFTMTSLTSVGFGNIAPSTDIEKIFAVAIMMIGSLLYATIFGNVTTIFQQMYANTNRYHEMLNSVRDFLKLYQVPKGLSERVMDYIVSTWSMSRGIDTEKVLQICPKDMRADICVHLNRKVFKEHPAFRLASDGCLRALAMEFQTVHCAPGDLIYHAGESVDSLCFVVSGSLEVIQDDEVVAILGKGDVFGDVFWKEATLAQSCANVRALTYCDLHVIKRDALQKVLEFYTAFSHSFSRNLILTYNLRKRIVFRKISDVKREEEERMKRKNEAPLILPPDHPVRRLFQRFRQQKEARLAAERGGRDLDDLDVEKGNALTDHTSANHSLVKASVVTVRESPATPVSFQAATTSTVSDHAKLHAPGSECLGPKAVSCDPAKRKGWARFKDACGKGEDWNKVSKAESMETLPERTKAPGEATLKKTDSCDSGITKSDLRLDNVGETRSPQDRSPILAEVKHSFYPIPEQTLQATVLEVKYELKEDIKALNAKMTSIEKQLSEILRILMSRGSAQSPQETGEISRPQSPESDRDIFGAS
Outline: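 Δ2–173 mEAG1 was expressed in Xenopus oocytes and recorded in inside-out patches in symmetric 130 mM KCl/HEPES/EDTA, pH 7.2, held at −100 mV. Steps of 3 s from −100 to +100 mV (20-mV increments) returned to −100 mV for 1 s, with 0 or 30 µM flavonoid. Conductance–voltage data were fit with a product of two Boltzmann functions, with inactivation parameters and activation slope held fixed. The −100 mV tail after a step to −40 mV was fit with a single exponential.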

shift of the conductance–voltage relationship (mEAG1 channel): −8.1 ± 2.3 mV
increase of peak conductance after a step to −40 mV (mEAG1 Δ2–173 channels; 30 µM fisetin, average): 1.7 fold
time constant of deactivation (mEAG1 Δ2–173 channels; with 30 µM fisetin, after a step to −40 mV, 117 ± 1 ms without, n = 3): 375 ± 36 ms
time constant of deactivation (tail currents of Fig. 5 C) (mEAG1 Δ2–173 channels; with 30 µM fisetin, tail at −100 mV after step to −40 mV, 116 ms without): 239 ms
SMILES: O=c1c(O)c(-c2ccc(O)c(O)c2)oc2cc(O)ccc12 [Fisetin, 2-(3,4-dihydroxyphenyl)-3,7-dihydroxychromen-4-one]
